Data reported in ChEMBL document CHEMBL3232758, “Synthesis and evaluation of carbon-linked analogs of dual orexin receptor antagonist filorexant” (Bioorg Med Chem Lett, 2014).
Converted amounts (≈) assume the structure as drawn. One block for each compound: values may come before it. The source made the active and inactive calls. The rule behind the calls is not given here.

What was measured:
[1] = molecular target: T1, Orexin/Hypocretin receptor type 1 (Homo sapiens, UniProt O43613); experiment: Antagonist activity at human OX1 receptor assessed as Ca2+ flux by FLIPR assay; type: functional
T1 sequence (O43613 whole entry): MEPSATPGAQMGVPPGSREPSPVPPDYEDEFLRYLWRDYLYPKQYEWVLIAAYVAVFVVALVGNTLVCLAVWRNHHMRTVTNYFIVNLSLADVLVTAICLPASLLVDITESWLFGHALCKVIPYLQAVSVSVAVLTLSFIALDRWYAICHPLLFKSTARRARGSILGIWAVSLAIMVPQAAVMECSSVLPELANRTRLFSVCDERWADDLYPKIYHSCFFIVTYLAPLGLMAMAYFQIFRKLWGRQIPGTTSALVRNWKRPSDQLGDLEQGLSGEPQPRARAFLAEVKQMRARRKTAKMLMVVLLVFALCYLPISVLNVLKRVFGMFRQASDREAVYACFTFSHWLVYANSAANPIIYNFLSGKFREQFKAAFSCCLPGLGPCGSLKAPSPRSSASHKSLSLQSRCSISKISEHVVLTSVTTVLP

[2] = molecular target: T2, Orexin receptor type 2 (Homo sapiens, UniProt O43614); experiment: Antagonist activity at human OX2 receptor assessed as Ca2+ flux by FLIPR assay; type: functional
T2 sequence (O43614 whole entry): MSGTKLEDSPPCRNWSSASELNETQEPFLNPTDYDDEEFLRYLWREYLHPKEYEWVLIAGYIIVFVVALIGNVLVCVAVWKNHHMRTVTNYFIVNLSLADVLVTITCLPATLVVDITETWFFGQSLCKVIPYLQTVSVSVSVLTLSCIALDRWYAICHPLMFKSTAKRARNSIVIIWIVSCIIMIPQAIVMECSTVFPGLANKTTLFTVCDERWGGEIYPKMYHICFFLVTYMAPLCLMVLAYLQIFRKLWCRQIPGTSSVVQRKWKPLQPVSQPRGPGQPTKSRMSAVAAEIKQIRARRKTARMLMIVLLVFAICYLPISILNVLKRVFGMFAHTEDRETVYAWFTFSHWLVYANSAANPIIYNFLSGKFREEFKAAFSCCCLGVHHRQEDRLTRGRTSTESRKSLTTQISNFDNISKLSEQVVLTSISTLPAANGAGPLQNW

[3] = molecular target: T1, Orexin/Hypocretin receptor type 1; experiment: Binding affinity to human OX1 receptor in cell membrane by in vitro radioligand binding assay; type: cell membranes
Summary of the method: (§1)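 Radioligand binding to membranes from human cells overexpressing OX1R or OX2R; affinity expressed as Ki.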

[4] = molecular target: T2, Orexin receptor type 2; experiment: Binding affinity to human OX2 receptor in cell membrane by in vitro radioligand binding assay; type: cell membranes; summary of the method: as §1
[5] = Lipophilicity, log D of the compound at pH 7 by HPLC analysis; type: physicochemical; details: buffer
Summary of the method: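 High-throughput HPLC logD at pH 7 using a reversed-phase C18 column, with phosphate-buffered saline pH 7 and acetonitrile as mobile phases. The system is calibrated with standards of published shake-flask logD, and logD is read from a linear regression of retention time against logD.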

[6] = molecular target: T3, Cytochrome P450 3A4 (Homo sapiens, UniProt P08684); experiment: Inhibition of CYP3A4 (unknown origin); type: ADME
[7] = Clearance in iv dosed dog; type: ADME, organism-based, Canis lupus familiaris; details: in vivo
[8] = test system: Mus musculus; experiment: Sleep promoting activity in OX2 receptor knockout mouse at 100 mg/kg, po administered during dark or active phase 4 hrs prior to lights on; type: functional, organism-based; parameters: dose 100 mg/kg
Summary of the method: (§2)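 Mice carried surgically implanted radiotelemetry transmitters recording EEG and EMG to score vigilance state; wildtype n = 5, OX2R knockout n = 6. Oral 100 mg/kg or vehicle (20% Vit. E TPGS) in a balanced cross-over, dosed in the dark (active) phase 4 h before lights on. Mean time per state was taken in 30 min intervals and compared by a linear mixed-effects repeated-measures t-test.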

[9] = test system: Mus musculus; experiment: Sleep promoting activity in wild type mouse sleep EEG model assessed as reduction of active wake at 100 mg/kg, po administered during dark or active phase 4 hrs prior to lights on measured during first 30 mins after drug administration; type: functional, organism-based; parameters: dose 100 mg/kg; summary of the method: as §2
[10] = Plasma protein binding in dog; type: ADME, cell-free, Canis lupus familiaris; details: read-out: PPB (converted)
[11] = molecular target: CYP3A4 (Homo sapiens, UniProt P08684); experiment: Time-dependent inhibition of CYP3A4 (unknown origin) assessed as IC50 shift ratio; type: ADME; details: read-out: Ratio IC50
[12] = test system: Mus musculus; experiment: Sleep promoting activity in wild type mouse sleep EEG model assessed as increase in delta sleep at 100 mg/kg, po administered during dark or active phase 4 hrs prior to lights on measured during first 30 mins after drug administration; type: functional, organism-based; parameters: dose 100 mg/kg; summary of the method: as §2
[13] = molecular target: Cytochrome P450 2C9 (Homo sapiens, UniProt P11712); experiment: Inhibition of CYP2C9 (unknown origin); type: ADME
[14] = test system: Mus musculus; experiment: Sleep promoting activity in wild type mouse sleep EEG model assessed as increase in REM sleep at 100 mg/kg, po administered during dark or active phase 4 hrs prior to lights on measured for 2 hrs following drug administration; type: functional, organism-based; parameters: dose 100 mg/kg; summary of the method: as §2
[15] = test system: Mus musculus; experiment: Sleep promoting activity in wild type mouse sleep EEG model assessed as duration of sleep at 100 mg/kg, po administered during dark or active phase 4 hrs prior to lights on; type: functional; summary of the method: as §2
[16] = molecular target: Cytochrome P450 2D6 (Homo sapiens, UniProt P10635); experiment: Inhibition of CYP2D6 (unknown origin); type: ADME
[17] = test system: Mus musculus; experiment: Sleep promoting activity in wild type mouse sleep EEG model assessed as increase in REM sleep at 100 mg/kg, po administered during dark or active phase 4 hrs prior to lights on measured during first 30 mins after drug administration; type: functional, organism-based; parameters: dose 100 mg/kg; summary of the method: as §2
[18] = Plasma concentration in mouse at 100 mg/kg, po; type: ADME, organism-based; parameters: dose 100 mg/kg, route oral
[19] = molecular target: T3, Cytochrome P450 3A4; experiment: Time-dependent inhibition of CYP3A4 (unknown origin); type: ADME; details: TDE = time-dependent effect
[20] = Plasma protein binding in human; type: ADME, cell-free; details: read-out: PPB (converted)
[21] = Solubility of the compound at pH 7 by HPLC analysis; type: physicochemical; details: buffer
[22] = test system: Mus musculus; experiment: Sleep promoting activity in wild type mouse sleep EEG model assessed as increase in delta sleep at 100 mg/kg, po administered during dark or active phase 4 hrs prior to lights on measured for 2 hrs following drug administration; type: functional, organism-based; parameters: dose 100 mg/kg; summary of the method: as §2
[23] = Half life in iv dosed dog; type: ADME, organism-based, Canis lupus familiaris; details: in vivo
[24] = molecular target: Voltage-gated inwardly rectifying potassium channel KCNH2 (Homo sapiens, UniProt Q12809); experiment: Inhibition of human ERG
[25] = test system: Mus musculus; experiment: Sleep promoting activity in wild type mouse sleep EEG model assessed as reduction of active wake at 100 mg/kg, po administered during dark or active phase 4 hrs prior to lights on measured for 2 hrs following drug administration; type: functional, organism-based; parameters: dose 100 mg/kg; summary of the method: as §2

T3 sequence (P08684 whole entry): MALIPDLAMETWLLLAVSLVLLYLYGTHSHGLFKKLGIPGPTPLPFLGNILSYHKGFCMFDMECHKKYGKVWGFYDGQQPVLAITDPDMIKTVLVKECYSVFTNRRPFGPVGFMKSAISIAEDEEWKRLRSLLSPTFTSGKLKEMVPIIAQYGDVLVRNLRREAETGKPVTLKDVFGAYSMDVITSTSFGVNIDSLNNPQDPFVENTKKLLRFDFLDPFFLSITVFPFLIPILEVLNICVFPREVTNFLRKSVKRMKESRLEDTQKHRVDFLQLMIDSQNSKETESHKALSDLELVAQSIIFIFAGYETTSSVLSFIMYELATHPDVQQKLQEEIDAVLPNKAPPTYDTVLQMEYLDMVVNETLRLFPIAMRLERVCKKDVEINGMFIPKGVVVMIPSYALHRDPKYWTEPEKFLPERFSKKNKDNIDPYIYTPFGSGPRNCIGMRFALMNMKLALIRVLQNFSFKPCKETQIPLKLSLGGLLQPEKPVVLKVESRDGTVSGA
Chain of CYP3A4 (P08684 whole entry): as above
Chain of Cytochrome P450 2D6 (P10635 whole entry): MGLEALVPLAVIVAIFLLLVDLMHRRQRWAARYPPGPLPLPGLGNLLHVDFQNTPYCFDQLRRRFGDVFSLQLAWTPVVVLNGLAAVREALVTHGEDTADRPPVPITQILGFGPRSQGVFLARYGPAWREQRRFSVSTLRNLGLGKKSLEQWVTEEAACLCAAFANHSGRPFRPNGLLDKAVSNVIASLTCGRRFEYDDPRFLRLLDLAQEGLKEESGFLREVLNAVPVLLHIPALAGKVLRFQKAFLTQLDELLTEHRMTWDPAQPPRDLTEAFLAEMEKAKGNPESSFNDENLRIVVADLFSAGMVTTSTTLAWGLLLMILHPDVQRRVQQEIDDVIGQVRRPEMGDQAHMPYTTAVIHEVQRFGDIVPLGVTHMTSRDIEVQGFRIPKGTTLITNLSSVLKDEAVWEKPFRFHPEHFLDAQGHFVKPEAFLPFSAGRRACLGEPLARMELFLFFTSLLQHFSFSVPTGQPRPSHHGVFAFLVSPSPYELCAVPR
Chain of Cytochrome P450 2C9 (P11712 whole entry): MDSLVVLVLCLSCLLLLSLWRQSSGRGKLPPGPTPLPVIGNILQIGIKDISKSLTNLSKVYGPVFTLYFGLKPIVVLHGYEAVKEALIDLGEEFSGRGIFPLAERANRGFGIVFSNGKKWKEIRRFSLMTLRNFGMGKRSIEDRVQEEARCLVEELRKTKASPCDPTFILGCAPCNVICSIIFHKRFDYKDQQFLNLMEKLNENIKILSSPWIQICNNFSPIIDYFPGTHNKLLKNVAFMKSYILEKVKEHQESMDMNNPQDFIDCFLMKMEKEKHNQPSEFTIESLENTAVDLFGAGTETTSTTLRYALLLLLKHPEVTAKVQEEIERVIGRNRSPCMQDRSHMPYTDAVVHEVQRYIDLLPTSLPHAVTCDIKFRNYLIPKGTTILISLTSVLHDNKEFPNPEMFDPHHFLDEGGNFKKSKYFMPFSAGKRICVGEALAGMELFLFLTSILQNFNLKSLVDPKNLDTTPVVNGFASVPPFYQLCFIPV
Chain of Voltage-gated inwardly rectifying potassium channel KCNH2 (Q12809 whole entry): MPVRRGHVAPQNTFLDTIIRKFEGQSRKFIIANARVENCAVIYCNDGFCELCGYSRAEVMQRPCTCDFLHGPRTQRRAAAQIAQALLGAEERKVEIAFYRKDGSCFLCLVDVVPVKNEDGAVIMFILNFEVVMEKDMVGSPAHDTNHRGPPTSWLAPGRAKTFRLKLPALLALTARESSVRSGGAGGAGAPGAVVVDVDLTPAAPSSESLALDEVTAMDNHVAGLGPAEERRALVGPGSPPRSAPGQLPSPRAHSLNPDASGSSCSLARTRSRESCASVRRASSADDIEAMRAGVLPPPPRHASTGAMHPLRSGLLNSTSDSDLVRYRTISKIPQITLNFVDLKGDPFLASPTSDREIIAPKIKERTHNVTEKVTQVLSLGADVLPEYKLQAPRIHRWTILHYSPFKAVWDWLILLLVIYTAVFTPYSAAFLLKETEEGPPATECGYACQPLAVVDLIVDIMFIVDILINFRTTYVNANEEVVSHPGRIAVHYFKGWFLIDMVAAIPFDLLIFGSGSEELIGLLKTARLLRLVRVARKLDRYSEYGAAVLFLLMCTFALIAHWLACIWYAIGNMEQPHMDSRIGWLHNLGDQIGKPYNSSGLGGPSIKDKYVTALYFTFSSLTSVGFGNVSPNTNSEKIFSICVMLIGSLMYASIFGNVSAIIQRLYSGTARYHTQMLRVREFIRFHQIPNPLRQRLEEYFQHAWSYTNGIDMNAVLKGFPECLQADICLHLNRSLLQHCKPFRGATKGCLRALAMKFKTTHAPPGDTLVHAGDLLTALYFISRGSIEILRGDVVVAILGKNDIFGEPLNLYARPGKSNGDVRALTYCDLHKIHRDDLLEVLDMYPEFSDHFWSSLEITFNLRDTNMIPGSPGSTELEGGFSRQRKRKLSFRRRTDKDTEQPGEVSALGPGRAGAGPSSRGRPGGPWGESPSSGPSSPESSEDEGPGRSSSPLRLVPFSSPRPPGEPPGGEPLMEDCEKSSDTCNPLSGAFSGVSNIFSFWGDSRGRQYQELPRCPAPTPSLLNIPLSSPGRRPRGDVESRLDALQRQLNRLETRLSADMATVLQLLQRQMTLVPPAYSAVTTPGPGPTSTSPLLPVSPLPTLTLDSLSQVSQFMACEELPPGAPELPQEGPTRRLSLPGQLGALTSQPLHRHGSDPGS

Structure (SMILES): Cc1ccc(-n2nccn2)c(C(=O)N2C[C@H](C#Cc3cccnc3)CC[C@H]2C)c1
IC50 [1]: 83 nM | IC50 [2]: 28 nM | Ki [3]: 107 nM | Ki [4]: 41 nM

Structure (SMILES): Cc1ccc(-n2nccn2)c(C(=O)N2C[C@H](/C=C\c3ccc(F)cn3)CC[C@H]2C)c1
IC50 [1]: 706 nM | IC50 [2]: 417 nM | Ki [3]: 135 nM | Ki [4]: 28 nM

Structure (SMILES): Cc1ccc(-n2nccn2)c(C(=O)N2C[C@H](C#Cc3cc(CO)ccn3)CC[C@H]2C)c1
Ki [3]: 76 nM | Ki [4]: 42 nM

Structure (SMILES): Cc1ccc(-n2nccn2)c(C(=O)N2C[C@H](CCc3ccc(F)cn3)CC[C@H]2C)c1
IC50 [1]: 861 nM | IC50 [2]: 145 nM | Ki [3]: 470 nM | Ki [4]: 26 nM

Structure (SMILES): Cc1ccc(-n2nccn2)c(C(=O)N2C[C@H](C#Cc3cncc(CO)c3)CC[C@H]2C)c1
Ki [3]: 108 nM | Ki [4]: 32 nM

Structure (SMILES): Cc1ccc(-n2nccn2)c(C(=O)N2C[C@H](C#Cc3ccc(CO)cn3)CC[C@H]2C)c1
Ki [3]: 211 nM | Ki [4]: 130 nM

Structure (SMILES): Cc1ccc(-n2nccn2)c(C(=O)N2C[C@H](C#Cc3cnccc3O)CC[C@H]2C)c1
IC50 [1]: 3880 nM | IC50 [2]: 52 nM | Ki [3]: 866 nM | Ki [4]: 7.5 nM

Structure (SMILES): Cc1ccc(-n2nccn2)c(C(=O)N2C[C@H](C#Cc3ccc(CO)nc3)CC[C@H]2C)c1
Ki [3]: 339 nM | Ki [4]: 150 nM

Further lines, with some results ahead:

IC50 [1]: 59 nM | IC50 [2]: 26 nM | Ki [3]: 18 nM | logD [5]: 2.1 | Ki [4]: 5.6 nM
Structure (SMILES): Cc1ccc(-n2nccn2)c(C(=O)N2C[C@H](C#Cc3cccc(CO)n3)CC[C@H]2C)c1

Ki [3]: 26 nM | Ki [4]: 7 nM
Structure (SMILES): Cc1ccc(-n2nccn2)c(C(=O)N2C[C@H](C#Cc3ccncc3)CC[C@H]2C)c1

IC50 [1]: 6.3 nM | IC50 [6]: 4000 nM | IC50 [2]: 6.3 nM | Ki [3]: 0.56 nM | Ki [4]: 0.53 nM
Structure (SMILES): Cc1ccc(-n2nccn2)c(C(=O)N2C[C@H](C#Cc3cccc(CO)c3)CC[C@H]2C)c1

IC50 [1]: 140 nM | IC50 [2]: 34 nM | Ki [3]: 17 nM | Ki [4]: 3 nM
Structure (SMILES): Cc1ccc(-n2nccn2)c(C(=O)N2C[C@H](/C=C/c3ccc(F)cn3)CC[C@H]2C)c1

IC50 [1]: 298 nM | IC50 [2]: 100 nM | Ki [3]: 75 nM | Ki [4]: 25 nM
Structure (SMILES): Cc1ccc(-n2nccn2)c(C(=O)N2C[C@H](C#Cc3ccnc(CO)c3)CC[C@H]2C)c1

clearance [7]: 1.6 mL/min/kg | IC50 [1]: 31 nM | fraction unbound [10]: 0.039 | IC50 [6]: > 50000 nM | IC50 [2]: 24 nM | INH [13]: 32 µM | Ki [3]: 1.1 nM | INH [16]: > 50 µM | AUC [18]: 60 µM·h | inhibition (INH) [19]: tde | fraction unbound [20]: 0.009 | solubility [21]: 124 µM (≈ 50 µg/mL) | logD [5]: 3.7 | half-life [23]: 2 h | Ki [4]: 1.1 nM
Structure (SMILES): Cc1ccc(-n2nccn2)c(C(=O)N2C[C@H](C#Cc3ccc(F)cn3)CC[C@H]2C)c1
Activity [8]: inactive | Activity [9]: Active | IC50 shift [11]: > 6.4 | Activity [12]: Active | Activity [14]: Active | Time [15]: 2 h | Activity [17]: Active | Activity [22]: Active | INH [24]: 23 µM | Activity [25]: Active

IC50 [1]: 100 nM | IC50 [2]: 42 nM | Ki [3]: 27 nM | Ki [4]: 11 nM
Structure (SMILES): Cc1ccc(-n2nccn2)c(C(=O)N2C[C@H](C#Cc3ccccn3)CC[C@H]2C)c1

IC50 [1]: 16 nM | IC50 [2]: 15 nM | Ki [3]: 1 nM | Ki [4]: 0.2 nM
Structure (SMILES): Cc1ccc(-n2nccn2)c(C(=O)N2C[C@H](COc3ccc(F)cn3)CC[C@H]2C)c1

Ki [3]: 24 nM | Ki [4]: 24 nM
Structure (SMILES): Cc1ccc(-n2nccn2)c(C(=O)N2C[C@H](C#Cc3cccnc3O)CC[C@H]2C)c1
